Like-named read-outs stand apart in the source and are kept apart here.
Experiments:
[1] = test system: cancer and normal colon cells; details: both cell lines (cancer and normal colon cells); cited from earlier work
[2] = test system: HCT-116 (human colon carcinoma); test: MTS cytotoxicity assay, HCT-116 cells; assay type: cell-based
In short: (§1)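 Cells grown in McCoy's 5a with 10% FBS, 1% NEAA and 2% HEPES at 37 °C, 5% CO2, then seeded at 2000–5,000/well 24 h before dosing. Test compound in DMSO (<0.5% final) was given as six-point 4-fold serial dilutions for 24, 48 or 72 h. Read-out was MTS plus phenazine methosulphate for 3 h, OD490 versus DMSO controls. IC50 from curves; mean ± SE, three replications.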

[3] = test system: CCD-18Co (human colon fibroblasts); test: MTS cytotoxicity assay, non-cancerous CCD-18Co cells; assay type: cell-based
In short: as §1, with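 “Colon fibroblasts” for “Cells”, “EMEM” for “McCoy's 5a”, “1% L-glutamine” for “2% HEPES”, “CO2; used at PDL 26–35. Seeded” for “CO2, then seeded”, “MTS/phenazine” for “MTS plus phenazine”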

[4] = test system: Caco-2 (human epithelial colorectal adenocarcinoma); test: MTS cytotoxicity assay, Caco-2 cells; assay type: cell-based
[5] = test system: HT-29 (human colon adenocarcinoma); test: MTS cytotoxicity assay, HT-29 cells; assay type: cell-based
In short: as §1

[6] = test system: cisplatin-resistant ovarian and testicular cancer cell lines; details: ref 9c; cited from earlier work

SMILES: N.N.[Cl][Pt][Cl] [Cisplatin]
- inhibition of cell proliferation [1]: about 70%

SMILES: COc1cc([C@@H]2c3cc4c(cc3[C@@H](O[C@@H]3O[C@@H]5CO[C@@H](C)O[C@H]5[C@H](O)[C@H]3O)[C@H]3COC(=O)[C@H]23)OCO4)cc(OC)c1O [Etoposide]
- IC50 ([2]; HCT-116, 24 h, read-out: IC50 HCT-116 24 hours): 40.8 ± 0.5 µM
- IC50 ([2]; HCT-116, 48 h, read-out: IC50 HCT-116 48 hours): 36.2 ± 2 µM
- IC50 ([2]; HCT-116, 72 h, read-out: IC50 HCT-116 72 hours): 38.4 ± 1.2 µM
- IC50 ([3]; 24 h, read-out: IC50 CCD-18Co 24 hours): 82.5 ± 3.1 µM
- IC50 ([3]; 48 h, read-out: IC50 CCD-18Co 48 hours): 79.2 ± 1.2 µM
- IC50 ([3]; 72 h, read-out: IC50 CCD-18Co 72 hours): 73.2 ± 1.9 µM
- IC50 ([4]; Caco-2, 24 h, read-out: IC50 Caco-2 24 hours): 47.6 ± 0.8 µM
- IC50 ([4]; Caco-2, 48 h, read-out: IC50 Caco-2 48 hours): 46.2 ± 1.9 µM
- IC50 ([4]; Caco-2, 72 h, read-out: IC50 Caco-2 72 hours): 40.9 ± 1.5 µM
- IC50 ([5]; HT-29, 24 h, read-out: IC50 HT-29 24 hours): 19.2 ± 0.8 µM
- IC50 ([5]; HT-29, 48 h, read-out: IC50 HT-29 48 hours): 17.3 ± 1.9 µM
- IC50 ([5]; HT-29, 72 h, read-out: IC50 HT-29 72 hours): 15.8 ± 2.4 µM

SMILES: Cc1ccnc2c1ccc1c(C)ccnc12.Cc1ccnc2c1ccc1c(C)ccnc12.O=S(=O)([O-])[O-].[O]=[V+2] [metvan, bis(4,7-dimethyl-1,10-phenanthroline)sulfatooxovanadium(IV)]
- effectiveness against cisplatin-resistant cancer cell lines [6]: highly effective
